TbHK1 inh: blocks Trypanosoma brucei hexokinase 1 activity; inhibition, % at 10 µM; 0.11% of 220,000 active; AID 1430; recombinant TbHK1, G6PDH-coupled NADH A340;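 active = inhibition of 50% or more in the single-dose primary screen; inactive = inhibition below 50%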
PfG6PD inh: PfG6PD (Plasmodium falciparum) enzyme inhibition | AID 504690 | 0.78% of 350,000 active | inhibition, % at 20 µM | PfGluPho enzyme, NADPH resazurin-diaphorase fluorescence;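 active = inhibition reaching at least a set limit at 20 µM in the primary screen, cut at about 59% in these data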;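 also: 0% = DMSO wells with substrate and 100% = DMSO wells lacking glucose-6-phosphate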
EP2 modulator: modulates human prostaglandin E2 receptor EP2 signaling | EP2-expressing cells, cAMP HTRF FRET, PGE2 co-stimulation | 0.83% of 260,000 active | P43116 | induction, % at 25 µM;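 active = compounds whose cAMP rise, as percent of the full-agonist control response, exceeds 60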;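 also: rat C6 glioma line stably carrying human EP2 under a CMV promoter; the protocol text gives 20 µM as final concentration; 100% = response of wells given 1 µM PGE2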
EP2 antag: EP2 receptor (human) inhibition | P43116 | C6 glioma cells expressing human EP2, cAMP TR-FRET; cells stimulated with saturating PGE2 | inhibition, % at 25 µM | 0.52% of 260,000 active | AID 1422;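 active = percent inhibition above 40 after rounding to a whole number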;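 also: rat C6 glioma host cells with rolipram phosphodiesterase inhibitor present; the protocol text gives 20 µM as final concentration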
HKDC1 inhibitor: HKDC1 (human) hexokinase inhibition | recombinant HKDC1, G6PDH/diaphorase resazurin coupled fluorescence | inhibition, % at 20 µM | 0.16% of 340,000 active;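 active = inhibition above about 35% when tested at 20 µM, limit read from the data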;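 also: plate controls were DMSO wells with enzyme for no effect and DMSO wells lacking enzyme for full effect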
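test system = in-house recombinant HK5 (HKDC1) enzyme | amount = HKDC1 at 5 µg/mL | control set = DMSO-enzyme wells negative, buffer-substituted wells positive | compound = one dose of 20 µM, 1% DMSO | schedule = reaction time 90 min, room temperature, protected from light | technique = resorufin fluorescence at 613 nm | reagent = glucose with 1 mM ATP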
PHOSPHO1 block: PHOSPHO1 (human) inhibition; Q8TCT1; recombinant PHOSPHO1, absorbance phosphatase assay; inhibition, % at 13.3 µM; 1.1% of 290,000 active; AID 1565; in the data active = inhibition above about 60%
Target sequence (Q8TCT1 whole entry, looked up): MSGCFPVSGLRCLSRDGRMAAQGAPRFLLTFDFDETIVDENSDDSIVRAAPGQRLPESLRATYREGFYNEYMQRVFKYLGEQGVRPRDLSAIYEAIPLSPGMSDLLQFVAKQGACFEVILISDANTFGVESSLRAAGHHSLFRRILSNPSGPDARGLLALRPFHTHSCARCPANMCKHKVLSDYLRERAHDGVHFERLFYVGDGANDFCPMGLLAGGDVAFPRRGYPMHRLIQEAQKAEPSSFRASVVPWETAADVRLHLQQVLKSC
PfGluPho conf: confirmation of Plasmodium falciparum G6PD inhibitors; inhibition, % at 20 µM; 34% of 2,400 active; recombinant PfGluPho, NADPH-diaphorase-resazurin fluorescence; shares compounds with PfG6PD inh;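 active = inhibition of at least 50% at 20 µM in any single replicate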;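 also: 0% = DMSO with substrate and 100% = DMSO lacking glucose-6-phosphate substrate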
Diaphorase 10uM: counter-screen for P. falciparum G6PD inhibitors: diaphorase inhibitors, oxidizers | shares compounds with PfG6PD inh | diaphorase-coupled resazurin reduction, fluorescence, NADPH 10 uM | inhibition, % at 20 µM | 39% of 820 active | AID 504862;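 active = average inhibition reaching 50% or more with the compound at 20 µM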;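 also: resorufin red fluorescence formed as diaphorase reduces resazurin using NADPH; 0% = DMSO with enzyme and 100% = DMSO without enzyme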
Diaph ctr 30uM: counter-screen for P. falciparum G6PD inhibitors: diaphorase inhibitors, oxidizers; Diaphorase/resazurin coupled assay, resorufin fluorescence, 30 uM NADPH; shares compounds with PfG6PD inh; 29% of 820 active; inhibition, % at 20 µM; AID 504863;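 active = inhibition averaging 50% or more, tested at 20 µM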;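 also: 0% = DMSO with enzyme and 100% = DMSO wells lacking diaphorase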
Numbers without * were called inactive; . = no result given. Hits are enriched below; roughly 2.5% of the tested compounds scored in any of these assays.

SMILES | TbHK1 inh | PfG6PD inh | EP2 modulator | EP2 antag | HKDC1 inhibitor | PHOSPHO1 block | PfGluPho conf | others
COc1cc(/C=C\c2nc(O)c([N+](=O)[O-])c(=O)[nH]2)ccc1OCc1ccccc1F | . | . | 24.0 | 11.1 | . | . | .
CC(=O)N(Cc1ccccc1)Cc1cc2cc(C)cc(C)c2[nH]c1=O | . | . | -12.8 | 21.6 | . | . | .
CC(C)NC(=O)CSc1nc(N)cc(N)n1 | . | . | -22.2 | 19.8 | . | . | .
O=C(Nc1ccccn1)c1sc2cc([N+](=O)[O-])ccc2c1Cl | . | 70.2* | . | . | -22.2 | 3.8 | 61.0* | Diaphorase 10uM=-14.9;Diaph ctr 30uM=-18.0
CC1Oc2ccccc2N(CC(=O)c2ccc(Cl)cc2)C1=O (stereo not given) | . | . | 8.5 | 6.8 | . | . | .
COc1ccc(C2(NS(=O)(=O)c3ccc4c(c3)c(=O)n(C)c(=O)n4C)CC2)cc1 | . | . | -42.3 | 7.0 | . | . | .
CCn1c(SCC(=O)N2CCCC(C)C2)nnc1-c1cccs1 (stereo not given) | . | . | 4.0 | 10.0 | . | . | .
O=C(Nc1cc(S(=O)(=O)N2CCOCC2)ccc1N1CCCCC1)c1ccccc1Br | . | 68.2* | . | . | -8.5 | . | -7.3
COc1cc(C2C3=C(CCCC3=O)NC3=C2C(=O)CCC3)ccc1OCc1ccc(C)cc1 | . | . | 1.3 | 10.6 | . | . | .
O=C(COC(=O)c1cc2ccccc2cc1O)Nc1cccnc1Cl | 24.7 | -5.3 | -13.6 | 7.5 | 4.0 | -2.4 | .
Cc1cccc(C)c1N=C1NN=C(c2ccccc2F)CS1 | -5.5 | 13.7 | -7.1 | 10.2 | -13.9 | 6.1 | .
Cc1cccn2c(=O)c3cc(C(=O)NC4CCCCC4)c(=N)n(Cc4ccccc4)c3nc12 | . | 69.7* | . | . | -3.2 | 9.6 | -1.3
CCOC(=O)n1c(=O)n(Cc2ccc(F)cc2)c2ccccc21 | 8.4 | 3.7 | 40.5 | 5.1 | -7.7 | 35.9 | .
O=C1C=CC(=O)N1Cc1ccccc1 | . | 71.1* | . | . | -0.5 | 9.9 | -15.6
COc1c(-c2coc3cc4c(cc3c2=O)CC(OC(C)=O)C(C)(C)O4)ccc2c1C=CC(C)(C)O2 (stereo not given) | . | . | 14.4 | 11.7 | . | . | .
CCC(C)NC(=S)N(CCN(C)C)Cc1cc2cc(C)ccc2[nH]c1=O (stereo not given) | . | . | -3.8 | 10.9 | . | . | .
CCN1CCN(c2nc(C)nc3c2sc(=S)n3C)CC1 | -51.7 | 76.3* | 15.2 | 7.7 | -5.4 | 60.3* | 62.4* | Diaphorase 10uM=-18.9;Diaph ctr 30uM=-14.6
Cc1c(C(=O)Nc2ccc3c(c2)OCO3)oc2ccccc12 | . | 60.7* | . | . | -0.4 | 31.9 | -2.5
COc1ccc([N+](=O)[O-])cc1/C=N/NC(=O)/C(=C\c1cccs1)NC(=O)c1ccccc1 | -10.5 | 99.1* | -0.6 | 5.7 | -1.4 | -10.0 | 82.3* | Diaphorase 10uM=85.5*;Diaph ctr 30uM=69.7*
CCC(C)NC(=O)CSc1nc2ccc(N3CCOCC3)cc2c(=O)n1CCc1ccccc1 (stereo not given) | 2.0 | . | -5.9 | . | . | 3.7 | .
CN1CCN(c2ccccc2NC(=O)c2cc3ccccc3o2)CC1 | -8.5 | 14.5 | 0.5 | 12.2 | 7.5 | 12.2 | .
COc1ccc(OC)c(Nc2nc(-c3sc(N)nc3C)cs2)c1 | -9.9 | 34.2 | 24.7 | 19.2 | -3.8 | 52.7 | .
O=C(COc1cccc2ccccc12)N/N=C/c1ccccc1OCc1ccc(C(=O)O)cc1 | -1.4 | 76.8* | 32.2 | 7.3 | 3.7 | -3.0 | 44.9
COc1cccc(OCCNc2cc(Cl)ccc2[N+](=O)[O-])c1 | 7.7 | 62.7* | 23.5 | 6.4 | -4.1 | 10.4 | -11.8
COc1cc(OC)c(-c2nc(-c3ccccc3)no2)cc1OC | . | . | 20.4 | 7.6 | . | . | .
SMILES | TbHK1 inh | PfG6PD inh | EP2 modulator | EP2 antag | HKDC1 inhibitor | PHOSPHO1 block | PfGluPho conf | others
COc1ccc(-c2cc3nc(C)cc(C)n3n2)cc1 | -4.1 | 60.5* | 7.9 | 7.0 | -1.1 | 8.5 | 20.2
Cc1ccc(-n2c(N)c(C(=O)NCc3cccnc3)sc2=S)cc1 | -1.8 | 67.5* | -4.2 | 18.8 | -6.7 | -41.0 | 6.9
O=C(Oc1c(Br)cc(C(=S)N2CCOCC2)cc1Br)c1ccc(Cl)cc1 | -6.3 | 66.5* | 34.6 | . | 1.7 | 95.9* | 9.2
O=C1Nc2ccc(S(=O)(=O)NCc3ccco3)c3cccc1c23 | -7.8 | 62.9* | -14.4 | 7.2 | 21.8 | . | 43.5
Oc1c(Cl)cc(Cl)cc1/C=C/c1ccc2cccc(O)c2n1 | -15.6 | 81.2* | -43.2 | 14.5 | -7.8 | -46.3 | 16.1
CCCCCn1c(N2CCC(Cc3ccccc3)CC2)nc2c1c(=O)[nH]c(=O)n2C | -6.6 | 65.9* | . | 17.2 | 4.0 | . | -11.7

Screening results deposited in PubChem BioAssay by several laboratories.
